Measured values taken from ChEMBL document CHEMBL1772967 (J Med Chem, 2011).
Each block holds one compound with its values, some of them ahead of it. Active and inactive are the calls of the source. The calls are words filed in the database; no cut-off is given here.

Assays:
[1] = target: T1, Albumin (Homo sapiens, UniProt P02768); experiment: Binding affinity to human serum albumin at 500 uM at 37 degC by surface plasmon resonance assay; format: ADME; conditions: isolated protein
[2] = target: T2, Albumin (Rattus norvegicus, UniProt P02770); experiment: Binding affinity to rat serum albumin at 500 uM at 37 degC by surface plasmon resonance assay; format: ADME; conditions: isolated protein
[3] = Binding affinity to low-affinity site of human alpha-1-acid glycoprotein at 20 degC by surface plasmon resonance assay; format: ADME
Summary of the method: (§1)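 Cross-serial dilutions, top 250 μM. Reference-subtracted, solvent-corrected, double-referenced responses at the end of association plotted against concentration and fitted to single- or two-site equilibrium models.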

[4] = Binding affinity to high-affinity binding site of rat alpha-1-acid glycoprotein at 20 degC by surface plasmon resonance assay; format: ADME; summary of the method: as §1
[5] = Binding affinity to low-affinity binding site of rat alpha-1-acid glycoprotein at 20 degC by surface plasmon resonance assay; format: ADME; summary of the method: as §1
[6] = target: T1, Albumin; experiment: Binding affinity to human serum albumin at 500 uM at 20 degC by surface plasmon resonance assay; format: ADME; conditions: isolated protein
[7] = target: T2, Albumin; experiment: Binding affinity to rat serum albumin at 500 uM at 20 degC by surface plasmon resonance assay; format: ADME; conditions: isolated protein
[8] = Binding affinity to human alpha-1-acid glycoprotein at 25 degC; format: ADME
[9] = Binding affinity to human alpha-1-acid glycoprotein at 20 degC by isothermal titration calorimetry analysis; format: ADME
Summary of the method: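 ITC at 20 °C. Human (300 μM) or rat (100 μM) AAG dialysed overnight at 4 °C into 50 mM HEPES pH 7.2, 150 mM NaCl, 0.005% Tween-20, 5% DMSO. Heats corrected with buffer controls and fitted to a one-site model.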

[10] = Binding affinity to high-affinity site of human alpha-1-acid glycoprotein at 20 degC by surface plasmon resonance assay; format: ADME; summary of the method: as §1
[11] = Binding affinity to 10 uM of human alpha-1-acid glycoprotein in at 5 uM after 6 hrs by equilibrium dialysis method; format: ADME; conditions: isolated protein
Summary of the method: (§2)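 [14C]-labelled plus unlabelled drug added to human AAG at 0.5, 1 or 5 mg/mL to give 5, 25 or 75 μM drug. Dialysed against 0.133 M isotonic phosphate buffer, 6 h, 37 °C, 5% CO2. Scintillation counting of both sides gives % free (buffer/protein side ×100) and % bound. High-affinity KD from a two-site fit of bound vs free, Bmax1 fixed at the AAG concentration.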

[12] = Binding affinity human alpha-1-acid glycoprotein in after 6 hrs by equilibrium dialysis method; format: ADME; summary of the method: as §2
[13] = target: Sonic hedgehog protein (Homo sapiens) (UniProt Q15465); experiment: Inhibition of human SHH pathway in mouse S12 cells assessed as GLI-mediated transcriptional activity after 48 hrs by luciferase reporter gene assay in presence of 1 mg/mL human alpha-1-acid glycoprotein; format: cell-based
Summary of the method: (§3)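 Mouse C3H10T1/2-derived S12 cells carrying a stably integrated GLI-luciferase reporter. Grown in high-glucose DMEM with 10% FBS, replated, then switched to 0.5% FBS to induce cilia. Shh, human AAG (0, 0.5, 1 or 5 mg/mL) and compound added. Luciferase (Dual-Glo) read after 48 h. Mean of four experiments ±SD.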

[14] = target: Sonic hedgehog protein (Homo sapiens) (UniProt Q15465); experiment: Inhibition of human SHH pathway in mouse S12 cells assessed as GLI-mediated transcriptional activity at 3 uM after 48 hrs by luciferase reporter gene assay in presence of 5 mg/mL human alpha-1-acid glycoprotein; format: cell-based; summary of the method: as §3
[15] = Binding affinity to human alpha-1-acid glycoprotein at 37 degC by surface plasmon resonance assay; format: ADME; summary of the method: as §1
[16] = Binding affinity to rat alpha-1-acid glycoprotein at 250 uM at 37 degC by surface plasmon resonance assay; format: ADME; summary of the method: as §1
[17] = target: T2, Albumin; experiment: Binding affinity to rat serum albumin at 37 degC by surface plasmon resonance assay
[18] = target: T2, Albumin; experiment: Binding affinity to high-affinity binding site of rat serum albumin at 20 degC by surface plasmon resonance assay
[19] = target: T2, Albumin; experiment: Binding affinity to low-affinity binding site of rat serum albumin at 20 degC by surface plasmon resonance assay
[20] = Binding affinity to […] uM of human alpha-1-acid glycoprotein in at 5 uM after 6 hrs by equilibrium dialysis method; format: ADME; conditions: isolated protein
[21] = Binding affinity to 100 uM of human alpha-1-acid glycoprotein in at 5 uM after 6 hrs by equilibrium dialysis method; format: ADME; conditions: isolated protein; summary of the method: as §2
[22] = Binding affinity to 10 uM of human alpha-1-acid glycoprotein in at 25 uM after 6 hrs by equilibrium dialysis method; format: ADME; conditions: isolated protein; summary of the method: as §2
[23] = Binding affinity to […] uM of human alpha-1-acid glycoprotein in at 25 uM after 6 hrs by equilibrium dialysis method; format: ADME; conditions: isolated protein
[24] = Binding affinity to 100 uM of human alpha-1-acid glycoprotein in at 25 uM after 6 hrs by equilibrium dialysis method; format: ADME; conditions: isolated protein; summary of the method: as §2
[25] = Binding affinity to 10 uM of human alpha-1-acid glycoprotein in at 75 uM after 6 hrs by equilibrium dialysis method; format: ADME; conditions: isolated protein; summary of the method: as §2
[26] = Binding affinity to […] uM of human alpha-1-acid glycoprotein in at 75 uM after 6 hrs by equilibrium dialysis method; format: ADME; conditions: isolated protein
[27] = Binding affinity to 100 uM of human alpha-1-acid glycoprotein in at 75 uM after 6 hrs by equilibrium dialysis method; format: ADME; conditions: isolated protein; summary of the method: as §2
[28] = Binding affinity to human alpha-1-acid glycoprotein at 500 uM at 37 degC by surface plasmon resonance assay; format: ADME
Summary of the method: (§4)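 Compounds were diluted from 10 mM DMSO stocks into 50 mM Hepes pH 7.2, 150 mM NaCl, 0.005% Tween-20, 5% DMSO, in cross-serial dilutions. Responses at the end of association were double-referenced, solvent-corrected and fit to single- or two-site equilibrium models for KD.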

[29] = Binding affinity to rat alpha-1-acid glycoprotein at 500 uM at 37 degC by surface plasmon resonance assay; format: ADME; summary of the method: as §4
[30] = Binding affinity to human alpha-1-acid glycoprotein at 500 uM at 20 degC by surface plasmon resonance assay; format: ADME; summary of the method: as §4
[31] = Binding affinity to rat alpha-1-acid glycoprotein at 500 uM at 20 degC by surface plasmon resonance assay; format: ADME; summary of the method: as §4

T2 sequence (P02770 whole entry): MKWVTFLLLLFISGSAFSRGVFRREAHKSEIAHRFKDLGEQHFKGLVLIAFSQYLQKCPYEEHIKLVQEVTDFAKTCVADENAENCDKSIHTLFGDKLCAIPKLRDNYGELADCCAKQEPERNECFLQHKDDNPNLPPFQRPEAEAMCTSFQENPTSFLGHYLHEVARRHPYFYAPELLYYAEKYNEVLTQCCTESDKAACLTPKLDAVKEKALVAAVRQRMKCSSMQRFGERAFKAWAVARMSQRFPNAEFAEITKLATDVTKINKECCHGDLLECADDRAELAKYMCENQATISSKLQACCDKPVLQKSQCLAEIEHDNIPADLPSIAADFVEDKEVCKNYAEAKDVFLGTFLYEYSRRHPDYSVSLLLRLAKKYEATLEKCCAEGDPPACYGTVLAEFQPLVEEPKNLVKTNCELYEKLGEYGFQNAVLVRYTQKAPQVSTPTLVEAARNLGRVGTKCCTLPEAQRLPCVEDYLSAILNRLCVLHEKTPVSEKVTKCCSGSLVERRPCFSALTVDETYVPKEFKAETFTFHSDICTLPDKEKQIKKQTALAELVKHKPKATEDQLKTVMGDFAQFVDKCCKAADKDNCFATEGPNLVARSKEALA
Chain of Sonic hedgehog protein (Homo sapiens) (Q15465 24-197 limits assumed): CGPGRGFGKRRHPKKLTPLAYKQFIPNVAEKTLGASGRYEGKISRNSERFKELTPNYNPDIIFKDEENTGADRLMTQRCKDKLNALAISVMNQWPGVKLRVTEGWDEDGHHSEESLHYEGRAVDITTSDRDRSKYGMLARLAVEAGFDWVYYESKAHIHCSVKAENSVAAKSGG
T1 sequence (P02768 whole entry): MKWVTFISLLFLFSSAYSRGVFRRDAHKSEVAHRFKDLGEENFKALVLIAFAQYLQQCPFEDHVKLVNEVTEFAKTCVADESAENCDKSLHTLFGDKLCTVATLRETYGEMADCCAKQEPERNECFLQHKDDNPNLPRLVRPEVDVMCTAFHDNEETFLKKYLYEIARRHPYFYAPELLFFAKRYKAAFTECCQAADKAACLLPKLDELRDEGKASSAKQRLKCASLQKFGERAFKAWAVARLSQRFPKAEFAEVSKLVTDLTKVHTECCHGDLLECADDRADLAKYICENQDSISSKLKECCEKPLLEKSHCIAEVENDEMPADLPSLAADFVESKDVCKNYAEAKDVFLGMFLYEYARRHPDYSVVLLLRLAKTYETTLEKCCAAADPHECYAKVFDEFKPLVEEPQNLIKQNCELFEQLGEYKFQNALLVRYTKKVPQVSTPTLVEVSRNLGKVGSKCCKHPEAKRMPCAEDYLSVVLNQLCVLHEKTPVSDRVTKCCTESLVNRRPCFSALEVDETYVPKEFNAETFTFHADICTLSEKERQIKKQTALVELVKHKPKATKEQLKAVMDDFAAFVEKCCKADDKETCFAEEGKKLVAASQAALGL

- Activity [1]: Not Active
- Activity [2]: Not Active
- Kd [3]: 219 µM
- Kd [4]: 71 µM
- Kd [5]: 1700 µM
- Activity [6]: Not Active
- Activity [7]: Not Active
- Kd [8]: 8.3 µM
- Kd [9]: 7 µM
- Kd [10]: 15.3 µM
SMILES: C=CC1=C(C)/C(=C/C2=NC(=C\c3[nH]c(/C=C4\NC(=O)C(C)=C4C=C)c(C)c3CCC(=O)O)/C(CCC(=O)O)=C2C)NC1=O [BILIVERDIN]

SMILES: CS(=O)(=O)c1ccc(C(=O)Nc2ccc(Cl)c(-c3ccccn3)c2)c(Cl)c1 [VISMODEGIB]
- Activity [11]: 96.5%
- Kd [12]: 1.5 µM
- inhibition [13]: Active
- inhibition [14]: inactive
- Kd [15]: 13 µM
- Activity [16]: Not Active
- Kd [17]: 140 µM
- Kd [3]: 139 µM
- Kd [18]: 171 µM
- Kd [19]: 5.8 µM
- Kd [9]: 1.1 µM
- Kd [10]: 3.7 µM
- Activity [20]: 98.3%
- Activity [21]: 98.8%
- Activity [22]: 70.4%
- Activity [23]: 88.9%
- Activity [24]: 98.7%
- Activity [25]: 41.1%
- Activity [26]: 60%
- Activity [27]: 98.3%

SMILES: CC(=O)CC(c1ccccc1)c1c(O)c2ccccc2oc1=O (centres undefined) [WARFARIN]
- Activity [28]: Not Active
- Activity [29]: Not Active
- Activity [30]: Not Active
- Activity [31]: Not Active
